ChEMBL document CHEMBL1828568, “Novel imaging agents for β-amyloid plaque based on the N-benzoylindole core” (Bioorg Med Chem Lett, 2011)

Columns and labels:
Stomach [1] = experiment: Biodistribution in Kunming mouse stomach assessed per organ at 1 uCi, iv after 30 mins by gamma counting; assay type: ADME, organism-based; settings: in vivo, 0.5 h
Outline: (§1)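 Radioiodinated tracers given intravenously to normal mice; organs taken at 2, 15, 30, 60, 120 and 240 min after injection. Uptake expressed as % ID/g, mean ± SD of 5 mice; stomach values carry a table footnote.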

Spleen [2] = experiment: Biodistribution in Kunming mouse spleen at 1 uCi, iv after 240 mins by gamma counting; assay type: ADME, organism-based; settings: in vivo, 4 h
Outline: (§2)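 125I-labeled tracer given intravenously to normal mice. Organs and blood were sampled at 2, 15, 30, 60, 120 and 240 min after injection. Uptake is expressed as % ID/g, averaged over 5 mice ± SD.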

Heart [3] = experiment: Biodistribution in Kunming mouse heart at 1 uCi, iv after 240 mins by gamma counting; assay type: ADME, organism-based; settings: in vivo, 4 h; outline: as §2
Kidney [4] = experiment: Biodistribution in Kunming mouse kidney at 1 uCi, iv after 15 mins by gamma counting; assay type: ADME, organism-based; settings: in vivo, 0.25 h; outline: as §2
Kidney [5] = experiment: Biodistribution in Kunming mouse kidney at 1 uCi, iv after 30 mins by gamma counting; assay type: ADME, organism-based; settings: in vivo, 0.5 h; outline: as §2
Muscle tissue [6] = experiment: Biodistribution in Kunming mouse muscle at 1 uCi, iv after 15 mins by gamma counting; assay type: ADME, organism-based; settings: in vivo, 0.25 h; outline: as §2
Kidney [7] = experiment: Biodistribution in Kunming mouse kidney at 1 uCi, iv after 2 mins by gamma counting; assay type: ADME, organism-based; settings: in vivo; outline: as §2
Spleen [8] = experiment: Biodistribution in Kunming mouse spleen at 1 uCi, iv after 30 mins by gamma counting; assay type: ADME, organism-based; settings: in vivo, 0.5 h; outline: as §2
Muscle tissue [9] = experiment: Biodistribution in Kunming mouse muscle at 1 uCi, iv after 120 mins by gamma counting; assay type: ADME, organism-based; settings: in vivo, 2 h; outline: as §2
Stomach [10] = experiment: Biodistribution in Kunming mouse stomach assessed per organ at 1 uCi, iv after 2 mins by gamma counting; assay type: ADME, organism-based; settings: in vivo; outline: as §1
Heart [11] = experiment: Biodistribution in Kunming mouse heart at 1 uCi, iv after 15 mins by gamma counting; assay type: ADME, organism-based; settings: in vivo, 0.25 h; outline: as §2
Muscle tissue [12] = experiment: Biodistribution in Kunming mouse muscle at 1 uCi, iv after 2 mins by gamma counting; assay type: ADME, organism-based; settings: in vivo; outline: as §2
Spleen [13] = experiment: Biodistribution in Kunming mouse spleen at 1 uCi, iv after 60 mins by gamma counting; assay type: ADME, organism-based; settings: in vivo, 1 h; outline: as §1
Spleen [14] = experiment: Biodistribution in Kunming mouse spleen at 1 uCi, iv after 15 mins by gamma counting; assay type: ADME, organism-based; settings: in vivo, 0.25 h; outline: as §2
Spleen [15] = experiment: Biodistribution in Kunming mouse spleen at 1 uCi, iv after 2 mins by gamma counting; assay type: ADME, organism-based; settings: in vivo; outline: as §2
Lung [16] = experiment: Biodistribution in Kunming mouse lung at 1 uCi, iv after 30 mins by gamma counting; assay type: ADME, organism-based; settings: in vivo, 0.5 h; outline: as §2
Liver [17] = experiment: Biodistribution in Kunming mouse liver at 1 uCi, iv after 120 mins by gamma counting; assay type: ADME, organism-based; settings: in vivo, 2 h; outline: as §2
Lung [18] = experiment: Biodistribution in Kunming mouse lung at 1 uCi, iv after 240 mins by gamma counting; assay type: ADME, organism-based; settings: in vivo, 4 h; outline: as §2
Muscle tissue [19] = experiment: Biodistribution in Kunming mouse muscle at 1 uCi, iv after 240 mins by gamma counting; assay type: ADME, organism-based; settings: in vivo, 4 h; outline: as §2
Kidney [20] = experiment: Biodistribution in Kunming mouse kidney at 1 uCi, iv after 120 mins by gamma counting; assay type: ADME, organism-based; settings: in vivo, 2 h; outline: as §2
Stomach [21] = experiment: Biodistribution in Kunming mouse stomach assessed per organ at 1 uCi, iv after 15 mins by gamma counting; assay type: ADME, organism-based; settings: in vivo, 0.25 h; outline: as §1
Blood [22] = experiment: Biodistribution in Kunming mouse blood at 1 uCi, iv after 2 mins by gamma counting; assay type: ADME, organism-based; settings: in vivo; outline: as §2
Stomach [23] = experiment: Biodistribution in Kunming mouse stomach assessed per organ at 1 uCi, iv after 120 mins by gamma counting; assay type: ADME, organism-based; settings: in vivo, 2 h; outline: as §1
Liver [24] = experiment: Biodistribution in Kunming mouse liver at 1 uCi, iv after 15 mins by gamma counting; assay type: ADME, organism-based; settings: in vivo, 0.25 h; outline: as §2
Liver [25] = experiment: Biodistribution in Kunming mouse liver at 1 uCi, iv after 2 mins by gamma counting; assay type: ADME, organism-based; settings: in vivo; outline: as §2
Muscle tissue [26] = experiment: Biodistribution in Kunming mouse muscle at 1 uCi, iv after 30 mins by gamma counting; assay type: ADME, organism-based; settings: in vivo, 0.5 h; outline: as §2
Spleen [27] = experiment: Biodistribution in Kunming mouse spleen at 1 uCi, iv after 120 mins by gamma counting; assay type: ADME, organism-based; settings: in vivo, 2 h; outline: as §2
[28] = Octanol-phosphate buffer partition coefficient, log D of the compound at pH 7.4; assay type: physicochemical
Outline: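 Radioiodinated tracer partitioned between n-octanol and PBS at pH 7.4; log D reported as mean ± SD.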

Muscle tissue [29] = experiment: Biodistribution in Kunming mouse muscle at 1 uCi, iv after 60 mins by gamma counting; assay type: ADME, organism-based; settings: in vivo, 1 h; outline: as §2
Blood [30] = experiment: Biodistribution in Kunming mouse blood at 1 uCi, iv after 15 mins by gamma counting; assay type: ADME, organism-based; settings: in vivo, 0.25 h; outline: as §2
Kidney [31] = experiment: Biodistribution in Kunming mouse kidney at 1 uCi, iv after 60 mins by gamma counting; assay type: ADME, organism-based; settings: in vivo, 1 h; outline: as §2
Liver [32] = experiment: Biodistribution in Kunming mouse liver at 1 uCi, iv after 60 mins by gamma counting; assay type: ADME, organism-based; settings: in vivo, 1 h; outline: as §2
Blood [33] = experiment: Biodistribution in Kunming mouse blood at 1 uCi, iv after 60 mins by gamma counting; assay type: ADME, organism-based; settings: in vivo, 1 h; outline: as §2
Blood [34] = experiment: Biodistribution in Kunming mouse blood at 1 uCi, iv after 240 mins by gamma counting; assay type: ADME, organism-based; settings: in vivo, 4 h; outline: as §2
Lung [35] = experiment: Biodistribution in Kunming mouse lung at 1 uCi, iv after 2 mins by gamma counting; assay type: ADME, organism-based; settings: in vivo; outline: as §2
Blood [36] = experiment: Biodistribution in Kunming mouse blood at 1 uCi, iv after 30 mins by gamma counting; assay type: ADME, organism-based; settings: in vivo, 0.5 h; outline: as §2
Stomach [37] = experiment: Biodistribution in Kunming mouse stomach assessed per organ at 1 uCi, iv after 60 mins by gamma counting; assay type: ADME, organism-based; settings: in vivo, 1 h; outline: as §1
Lung [38] = experiment: Biodistribution in Kunming mouse lung at 1 uCi, iv after 15 mins by gamma counting; assay type: ADME, organism-based; settings: in vivo, 0.25 h; outline: as §2
Heart [39] = experiment: Biodistribution in Kunming mouse heart at 1 uCi, iv after 60 mins by gamma counting; assay type: ADME, organism-based; settings: in vivo, 1 h; outline: as §2
Heart [40] = experiment: Biodistribution in Kunming mouse heart at 1 uCi, iv after 120 mins by gamma counting; assay type: ADME, organism-based; settings: in vivo, 2 h; outline: as §2
Brain [41] = experiment: Biodistribution in Kunming mouse brain at 1 uCi, iv after 60 mins by gamma counting; assay type: ADME, organism-based; settings: in vivo, 1 h; outline: as §2
Heart [42] = experiment: Biodistribution in Kunming mouse heart at 1 uCi, iv after 30 mins by gamma counting; assay type: ADME, organism-based; settings: in vivo, 0.5 h; outline: as §2
Liver [43] = experiment: Biodistribution in Kunming mouse liver at 1 uCi, iv after 240 mins by gamma counting; assay type: ADME, organism-based; settings: in vivo, 4 h; outline: as §2
Kidney [44] = experiment: Biodistribution in Kunming mouse kidney at 1 uCi, iv after 240 mins by gamma counting; assay type: ADME, organism-based; settings: in vivo, 4 h; outline: as §2
Brain [45] = experiment: Biodistribution in Kunming mouse brain at 1 uCi, iv after 240 mins by gamma counting; assay type: ADME, organism-based; settings: in vivo, 4 h; outline: as §2
Liver [46] = experiment: Biodistribution in Kunming mouse liver at 1 uCi, iv after 30 mins by gamma counting; assay type: ADME, organism-based; settings: in vivo, 0.5 h; outline: as §2
Brain [47] = experiment: Biodistribution in Kunming mouse brain at 1 uCi, iv after 30 mins by gamma counting; assay type: ADME, organism-based; settings: in vivo, 0.5 h; outline: as §2
Stomach [48] = experiment: Biodistribution in Kunming mouse stomach assessed per organ at 1 uCi, iv after 240 mins by gamma counting; assay type: ADME, organism-based; settings: in vivo, 4 h; outline: as §1
Lung [49] = experiment: Biodistribution in Kunming mouse lung at 1 uCi, iv after 60 mins by gamma counting; assay type: ADME, organism-based; settings: in vivo, 1 h; outline: as §2
Heart [50] = experiment: Biodistribution in Kunming mouse heart at 1 uCi, iv after 2 mins by gamma counting; assay type: ADME, organism-based; settings: in vivo; outline: as §2
Lung [51] = experiment: Biodistribution in Kunming mouse lung at 1 uCi, iv after 120 mins by gamma counting; assay type: ADME, organism-based; settings: in vivo, 2 h; outline: as §2
Brain [52] = experiment: Biodistribution in Kunming mouse brain at 1 uCi, iv after 120 mins by gamma counting; assay type: ADME, organism-based; settings: in vivo, 2 h; outline: as §2
Blood [53] = experiment: Biodistribution in Kunming mouse blood at 1 uCi, iv after 120 mins by gamma counting; assay type: ADME, organism-based; settings: in vivo, 2 h; outline: as §2
Brain [54] = experiment: Biodistribution in Kunming mouse brain at 1 uCi, iv after 2 mins by gamma counting; assay type: ADME, organism-based; settings: in vivo; outline: as §2
Brain [55] = experiment: Biodistribution in Kunming mouse brain at 1 uCi, iv after 15 mins by gamma counting; assay type: ADME, organism-based; settings: in vivo, 0.25 h; outline: as §2

O=C(/C=C/c1ccccc1)n1ccc2cc([125I])ccc21
Drug uptake (Stomach [1]): 1.72 %ID
Drug uptake (Spleen [2]): 0.59 % ID/g
Drug uptake (Heart [3]): 0.61 % ID/g
Drug uptake (Kidney [4]): 9.68 % ID/g
Drug uptake (Kidney [5]): 10.16 % ID/g
Drug uptake (Muscle tissue [6]): 2.47 % ID/g
Drug uptake (Kidney [7]): 11.22 % ID/g
Drug uptake (Spleen [8]): 1.71 % ID/g
Drug uptake (Muscle tissue [9]): 0.84 % ID/g
Drug uptake (Stomach [10]): 1.09 %ID
Drug uptake (Heart [11]): 2.9 % ID/g
Drug uptake (Muscle tissue [12]): 3.97 % ID/g
Drug uptake (Spleen [13]): 1.85 % ID/g
Drug uptake (Spleen [14]): 2.44 % ID/g
Drug uptake (Spleen [15]): 4.08 % ID/g
Drug uptake (Lung [16]): 4.88 % ID/g
Drug uptake (Liver [17]): 4.86 % ID/g
Drug uptake (Lung [18]): 1.27 % ID/g
Drug uptake (Muscle tissue [19]): 0.19 % ID/g
Drug uptake (Kidney [20]): 3.54 % ID/g
Drug uptake (Stomach [21]): 1.52 %ID
Drug uptake (Blood [22]): 14.13 % ID/g
Drug uptake (Stomach [23]): 2.29 %ID
Drug uptake (Liver [24]): 7.73 % ID/g
Drug uptake (Liver [25]): 15.89 % ID/g
Drug uptake (Muscle tissue [26]): 2.06 % ID/g
Drug uptake (Spleen [27]): 0.63 % ID/g
logD [28]: 2.53
Drug uptake (Muscle tissue [29]): 1.06 % ID/g
Drug uptake (Blood [30]): 3.91 % ID/g
Drug uptake (Kidney [31]): 6.14 % ID/g
Drug uptake (Liver [32]): 4.09 % ID/g
Drug uptake (Blood [33]): 2.88 % ID/g
Drug uptake (Blood [34]): 1.07 % ID/g
Drug uptake (Lung [35]): 14.5 % ID/g
Drug uptake (Blood [36]): 3.75 % ID/g
Drug uptake (Stomach [37]): 2.08 %ID
Drug uptake (Lung [38]): 6.73 % ID/g
Drug uptake (Heart [39]): 1.53 % ID/g
Drug uptake (Heart [40]): 0.99 % ID/g
Drug uptake (Brain [41]): 0.77 % ID/g
Drug uptake (Heart [42]): 2.07 % ID/g
Drug uptake (Liver [43]): 2.23 % ID/g
Drug uptake (Kidney [44]): 2.22 % ID/g
Drug uptake (Brain [45]): 0.17 % ID/g
Drug uptake (Liver [46]): 6.48 % ID/g
Drug uptake (Brain [47]): 1.57 % ID/g
Drug uptake (Stomach [48]): 1.3 %ID
Drug uptake (Lung [49]): 2.66 % ID/g
Drug uptake (Heart [50]): 10.72 % ID/g
Drug uptake (Lung [51]): 2.1 % ID/g
Drug uptake (Brain [52]): 0.33 % ID/g
Drug uptake (Blood [53]): 1.61 % ID/g
Drug uptake (Brain [54]): 2 % ID/g
Drug uptake (Brain [55]): 1.98 % ID/g
